# Test results from ChEMBL document CHEMBL3616366, “Design, synthesis and biological activity of new amides derived from 3-methyl-3-phenyl-2,5-dioxo-pyrrolidin-1-yl-acetic acid” (Eur J Med Chem, 2015).
# Active and inactive are the calls of the source.
# How the values were obtained:
# Mus musculus [1] = assay: Anticonvulsant activity in albino CD-1 mouse assessed as protection against subcutaneous pentylenetetrazole-induced seizure at 30 to 300 mg/kg, ip measured after 2.0 hrs; type: functional; details: for minimal effective dose: CD-1, 2 h, read-out: MED
# Summary of the method: (§1)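 Male CD-1 mice given compound i.p. (0.5% methylcellulose suspension) at 30, 100, 300 mg/kg, four per group; pentylenetetrazole 85 mg/kg s.c. at 0.5 or 2 h. Absence of clonic convulsions (≥5 s) over 30 min observation counts as protection. Minimum active dose reported.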
# Mus musculus [2] = assay: Neurotoxicity in albino CD-1 mouse assessed as motor impairment at 30 to 300 mg/kg mg/kg, ip measured after 0.5 hrs by rotarod test; type: toxicity, organism-based; details: in vivo
# Summary of the method: (§2)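 Rotarod in male CD-1 mice at 0.5 and 2 h after i.p. 30, 100 or 300 mg/kg (methylcellulose suspension); motor impairment = inability to keep balance on rod turning at 10 rpm for at least 1 min. Minimum neurotoxic dose reported.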
# Mus musculus [3] = assay: Neurotoxicity in albino CD-1 mouse assessed as motor impairment at 30 to 300 mg/kg mg/kg, ip measured after 2 hrs by rotarod test; type: toxicity, organism-based; details: in vivo; summary of the method: as §2
# Mus musculus [4] = assay: Anticonvulsant activity in ip dosed albino CD-1 mouse assessed as protection against 6 Hz current-induced seizure measured after 2.0 hrs; type: functional; details: CD-1, ip, read-out: MED
# Summary of the method: (§3)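 6-Hz psychomotor test: corneal stimulation 32 mA, 0.2 ms monopolar rectangular pulses at 6 Hz for 3 s, mice restrained then released to observation cage. Protected if normal exploratory behaviour resumes within 10 s. Doses 30, 100, 300 mg/kg i.p.; read at 0.5 and 2 h; minimum active dose.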
# Mus musculus [5] = assay: Anticonvulsant activity in albino CD-1 mouse assessed as protection against subcutaneous pentylenetetrazole-induced seizure at 30 to 300 mg/kg, ip measured after 0.5 hrs; type: functional; details: for minimal effective dose: CD-1, 0.5 h, read-out: MED; summary of the method: as §1
# Mus musculus [6] = assay: Anticonvulsant activity in albino CD-1 mouse assessed as protection against maximal electroshock-induced seizure at 30 to 300 mg/kg, ip measured after 2.0 hrs; type: functional; details: for minimal effective dose: CD-1, ip, read-out: MED
# Summary of the method: (§4)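 Male CD-1 mice (16–26 g), compound suspended in 0.5% methylcellulose/water, i.p. at 30, 100, 300 mg/kg; four mice per group, each used once. Electroconvulsion by electrical stimulus 0.2 s at 50 Hz; protection scored at 0.5 and 2 h. Value is minimum dose showing activity.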
# Mus musculus [7] = assay: Anticonvulsant activity in ip dosed albino CD-1 mouse assessed as protection against 6 Hz current-induced seizure measured after 0.5 hrs; type: functional; details: CD-1, ip, read-out: MED; summary of the method: as §3
# Mus musculus [8] = assay: Anticonvulsant activity in albino CD-1 mouse assessed as protection against maximal electroshock-induced seizure at 30 to 300 mg/kg, ip measured after 0.5 hrs; type: functional; details: for minimal effective dose: CD-1, ip, read-out: MED; summary of the method: as §4
# Vibrio harveyi [9] = assay: Antimutagenic activity in Vibrio harveyi BB7XM assessed as inhibition of nitroquinoline-N-oxide-induced revertant colonies; type: functional
# Summary of the method: (§5)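 Revertants induced by 4-nitroquinoline-N-oxide (final 40 ng/ml) with versus without test compound; TA100 at 37 °C, V. harveyi strains at 30 °C in BOSS medium. Three independent repetitions; inhibition % = 100 − (R1/R2 × 100); 25–40% moderate, ≥40% strong.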
# Vibrio harveyi [10] = assay: Mutagenic activity in Vibrio harveyi BB7 assessed as mutagenicity index at 40 ng/ml; type: organism-based; details: in vivo
# Summary of the method: (§6)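 Ames TA100 liquid pre-incubation (minimal medium, 37 °C) and V. harveyi assay (BOSS medium, 30 °C); test at 40 ng/ml, triplicate. Mutagenic index = induced revertants / spontaneous revertants (DMSO control); M.I. ≥2 considered mutagenic.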
# Vibrio harveyi [11] = assay: Antimutagenic activity in Vibrio harveyi BB7 assessed as inhibition of nitroquinoline-N-oxide-induced revertant colonies; type: functional; summary of the method: as §5
# Vibrio harveyi [12] = assay: Mutagenic activity in Vibrio harveyi BB7XM assessed as mutagenicity index at 40 ng/ml; type: organism-based; details: in vivo; summary of the method: as §6
# Salmonella typhimurium [13] = assay: Antimutagenic activity in Salmonella typhimurium TA100 assessed as inhibition of nitroquinoline-N-oxide-induced revertant colonies by Ames test; type: functional, Salmonella enterica subsp. enterica serovar Typhimurium; summary of the method: as §5
# Salmonella typhimurium [14] = assay: Mutagenic activity in Salmonella typhimurium TA100 assessed as mutagenicity index at 40 ng/ml by Ames test; type: toxicity, organism-based; details: salmonella enterica subsp. enterica serovar typhimurium; summary of the method: as §6
# [15] = Neurotoxicity in ip dosed albino CD-1 mouse assessed as motor impairment by rotarod test; type: toxicity, organism-based; details: in vivo
# Summary of the method: (§7)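 Quantitative work at time of peak effect previously estimated in screening; groups of six mice given various i.p. doses until ≥3 points within 10–90% seizure protection (MES or scPTZ) or minimal motor impairment on rotarod (10 rpm, failure to hold ≥1 min).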
# Mus musculus [16] = assay: Anticonvulsant activity in ip dosed albino CD-1 mouse assessed as protection against subcutaneous pentylenetetrazole-induced seizure measured as time to peak effect; type: functional; summary of the method: as §7
# [17] = Protective index, ratio of TD50 for neurotoxicity in ip dosed albino CD-1 mouse to ED50 for anticonvulsant activity in ip dosed maximal electoshock-induced seizure albino CD-1 mouse model; type: toxicity, organism-based; details: in vivo, read-out: Ratio TD50/ED50
# Summary of the method: (§8)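 Protective index computed as TD50 (rotarod) divided by ED50 (MES or scPTZ), both from probit analysis on groups of six i.p.-dosed mice.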
# Mus musculus [18] = assay: Anticonvulsant activity in ip dosed albino CD-1 mouse assessed as protection against maximal electroshock-induced seizure; type: functional; details: CD-1, ip; summary of the method: as §7
# Mus musculus [19] = assay: Anticonvulsant activity in ip dosed albino CD-1 mouse assessed as protection against maximal electroshock-induced seizure measured as time to peak effect; type: functional; summary of the method: as §7
# Mus musculus [20] = assay: Anticonvulsant activity in ip dosed albino CD-1 mouse assessed as protection against subcutaneous pentylenetetrazole-induced seizure; type: functional; summary of the method: as §7
# [21] = Protective index, ratio of TD50 for neurotoxicity in ip dosed albino CD-1 mouse to ED50 for anticonvulsant activity in ip dosed subcutaneous pentylenetetrazole-induced seizure albino CD-1 mouse model; type: toxicity, organism-based; details: in vivo, read-out: Ratio TD50/ED50; summary of the method: as §8
# Rattus norvegicus = species: Rattus norvegicus; assay: Displacement of [3H]BTX from voltage-sensitive sodium channel site2 in rat cerebral cortex at 100 uM measured after 60.0 mins by scintillation counting; type: tissue-based
compound,measurement,setting,value
CC1(c2ccccc2)CC(=O)N(CC(=O)N2CCOCC2)C1=O (configuration not stated),minimal effective dose,Mus musculus [1],300 mg/kg
same,MTC,Mus musculus [2],Non-toxic
same,MTC,Mus musculus [3],Non-toxic
same,minimal effective dose,Mus musculus [4],100 mg/kg
same,minimal effective dose,Mus musculus [5],300 mg/kg
same,minimal effective dose,Mus musculus [6],300 mg/kg
same,minimal effective dose,Mus musculus [7],100 mg/kg
same,minimal effective dose,Mus musculus [8],300 mg/kg
CC1(c2ccccc2)CC(=O)N(CC(=O)N2CCN(c3ccc(Cl)c(Cl)c3)CC2)C1=O (configuration not stated),inhibition (INH),Vibrio harveyi [9],63%
same,MED,Mus musculus [1],inactive
same,Activity_index,Vibrio harveyi [10],1.2
same,MTC,Mus musculus [2],Non-toxic
same,MTC,Mus musculus [3],Non-toxic
same,inhibition (INH),Vibrio harveyi [11],47%
same,MED,Mus musculus [5],inactive
same,Activity_index,Vibrio harveyi [12],0.7
same,minimal effective dose,Mus musculus [6],300 mg/kg
same,inhibition (INH),Salmonella typhimurium [13],36%
same,Activity_index,Salmonella typhimurium [14],0.3
same,MED,Mus musculus [8],inactive
CC1(c2ccccc2)CC(=O)N(CC(=O)N2CCN(c3ncccn3)CC2)C1=O (configuration not stated),minimal effective dose,Mus musculus [1],100 mg/kg
same,MTC,Mus musculus [2],Non-toxic
same,MTC,Mus musculus [3],Non-toxic
same,MED,Mus musculus [5],inactive
same,MED,Mus musculus [6],inactive
same,MED,Mus musculus [8],inactive
O=C1NC(=O)C(c2ccccc2)(c2ccccc2)N1 [PHENYTOIN],TD50,[15],59.9 mg/kg
same,Time,Mus musculus [16],1 h
same,MED,Mus musculus [1],inactive
same,selectivity ratio,[17],5.56
same,MTC,Mus musculus [2],100 mg/kg
same,MTC,Mus musculus [3],100 mg/kg
same,MED,Mus musculus [5],inactive
same,ED50,Mus musculus [18],6.65 mg/kg
same,Time,Mus musculus [19],1 h
same,minimal effective dose,Mus musculus [6],30 mg/kg
same,minimal effective dose,Mus musculus [8],30 mg/kg
same,ED50,Mus musculus [20],> 500 mg/kg
CC1(c2ccccc2)CC(=O)N(CC(=O)N2CCN(c3ccccc3)CC2)C1=O (configuration not stated),TD50,[15],> 500 mg/kg
same,Time,Mus musculus [16],0.5 h
same,minimal effective dose,Mus musculus [1],300 mg/kg
same,MTC,Mus musculus [2],Non-toxic
same,MTC,Mus musculus [3],Non-toxic
same,minimal effective dose,Mus musculus [5],100 mg/kg
same,selectivity ratio,[21],> 12.2
same,Time,Mus musculus [19],0.5 h
same,MED,Mus musculus [6],inactive
same,inhibition,Rattus norvegicus,34.2%
same,minimal effective dose,Mus musculus [8],300 mg/kg
same,ED50,Mus musculus [20],40.9 mg/kg
CCC1(C)CC(=O)NC1=O (configuration not stated) [ETHOSUXIMIDE],Time,Mus musculus [16],0.25 h
same,minimal effective dose,Mus musculus [1],300 mg/kg
same,MTC,Mus musculus [2],Non-toxic
same,MTC,Mus musculus [3],Non-toxic
same,minimal effective dose,Mus musculus [5],100 mg/kg
same,ED50,Mus musculus [18],> 500 mg/kg
same,Time,Mus musculus [19],0.25 h
same,MED,Mus musculus [6],inactive
same,MED,Mus musculus [8],inactive
CC1(c2ccccc2)CC(=O)N(CC(=O)N2CCN(c3cccc(Cl)c3Cl)CC2)C1=O (configuration not stated),MED,Mus musculus [1],inactive
same,MTC,Mus musculus [2],Non-toxic
same,MTC,Mus musculus [3],Non-toxic
same,minimal effective dose,Mus musculus [5],300 mg/kg
same,MED,Mus musculus [6],inactive
same,MED,Mus musculus [8],inactive
COc1cccc(N2CCN(C(=O)CN3C(=O)CC(C)(c4ccccc4)C3=O)CC2)c1 (configuration not stated),MED,Mus musculus [1],inactive
same,MTC,Mus musculus [2],Non-toxic
same,MTC,Mus musculus [3],Non-toxic
same,minimal effective dose,Mus musculus [5],100 mg/kg
same,MED,Mus musculus [6],inactive
same,MED,Mus musculus [8],inactive
CC1(c2ccccc2)CC(=O)N(CC(=O)N2CCN(c3cccc(Cl)c3)CC2)C1=O (configuration not stated),TD50,[15],> 500 mg/kg
same,Time,Mus musculus [16],2 h
same,MED,Mus musculus [1],inactive
same,selectivity ratio,[17],> 2.32
same,MTC,Mus musculus [2],Non-toxic
same,MTC,Mus musculus [3],Non-toxic
same,MED,Mus musculus [5],inactive
same,ED50,Mus musculus [18],215 mg/kg
same,Time,Mus musculus [19],2 h
same,minimal effective dose,Mus musculus [6],300 mg/kg
same,minimal effective dose,Mus musculus [8],300 mg/kg
